The list is not random: actives were taken first. Their share in the collection is about 4.3%.
HTR2A ag – mouse Htr2a agonists via beta-arrestin recruitment, primary screen, cell-based, luminescence; 5-hydroxytryptamine receptor 2A (Mus musculus), P35363; CHO-K1 mHTR2A beta-arrestin complementation; percent of 30 µM serotonin response; activation, % at 7.6 µM; 360,000 compounds, 0.66% hits; AID 624169, 2012;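 active = activation above a run cutoff, the mean activation of all tested compounds plus 3 SD, cut at about 14% in these data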;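 also: 0% = plate median of compound wells and 100% = 30 µM serotonin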
MC4R antagonist – MC4R antagonists of cAMP signaling, primary screen, cell-based, TR-FRET, antagonist arm of biased-ligand search; AID 540295, 2011; MC4R-expressing cells, MTII-stimulated cAMP, LANCE TR-FRET; Melanocortin receptor 4 (Homo sapiens), P32245; 360,000 compounds, 0.48% hits; inhibition, % at 6.5 µM;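 active = inhibition above its plate's cutoff, the mean of tested wells on that plate plus 3 SD, cut at about 29% in these data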;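 also: 0% = Melanotan II alone and 100% = Melanotan II plus saturating MCL0020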
Target sequence (P32245 whole entry, looked up): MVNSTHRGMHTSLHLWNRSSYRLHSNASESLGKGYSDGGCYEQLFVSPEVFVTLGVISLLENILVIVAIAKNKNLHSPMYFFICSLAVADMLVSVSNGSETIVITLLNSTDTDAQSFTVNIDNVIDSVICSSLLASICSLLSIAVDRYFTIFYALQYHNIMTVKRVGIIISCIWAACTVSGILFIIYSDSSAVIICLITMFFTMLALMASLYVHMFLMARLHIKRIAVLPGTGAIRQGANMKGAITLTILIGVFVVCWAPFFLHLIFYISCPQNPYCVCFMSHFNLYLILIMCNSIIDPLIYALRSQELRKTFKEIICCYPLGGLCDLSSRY
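Test system: U2OS cells stably expressing human melanocortin 4 receptor (MC4R); also added: Melanotan II challenge; compound: 6.5 µM single dose; timing: 30-min compound preincubation, 1-h Melanotan II challenge, 1-h detection, room temperature; signal: Eu-cAMP/anti-cAMP TR-FRET, emission 671 nm; repeats: one well per compound, no replicates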
TAAR1 antagonist – human TAAR1 antagonists, primary screen, Fluo-8 calcium fluorescence, CHO RD-HGA16 cells; Trace amine-associated receptor 1 (Homo sapiens), Q96RJ0; antagonist; inhibition, % at 3 µM; 360,000 compounds, 1.5% hits; AID 624466, 2012;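 active = inhibition above a per-plate cutoff, the mean inhibition of test compounds on that plate plus 3 SD, cut at about 49% in these data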;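 also: 0% = DMSO plus EC80 beta-PEA response and 100% = DMSO alone without agonist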
Target sequence (Q96RJ0 whole entry, looked up): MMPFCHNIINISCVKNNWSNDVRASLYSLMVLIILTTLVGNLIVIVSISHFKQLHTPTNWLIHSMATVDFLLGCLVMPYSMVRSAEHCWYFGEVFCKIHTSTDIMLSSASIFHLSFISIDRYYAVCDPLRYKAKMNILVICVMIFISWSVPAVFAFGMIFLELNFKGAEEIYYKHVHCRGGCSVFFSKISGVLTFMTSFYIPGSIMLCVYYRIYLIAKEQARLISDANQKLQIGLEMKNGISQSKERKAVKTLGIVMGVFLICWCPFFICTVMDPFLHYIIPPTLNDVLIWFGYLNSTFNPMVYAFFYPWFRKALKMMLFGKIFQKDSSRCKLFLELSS
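Test system: RD-HGA16 CHO cells with stable hTAAR1 and Gα16 / Probe or stimulus: EC80 β-phenethylamine stimulus / Times: seeding 17-24 h prior, 75-min 37 °C, 30-min RT dye loading / Detection: Fluo-8 calcium-sensitive fluorescence / Read-out basis: % inhibition scaled between DMSO and EC80 PEA controls / Repeats: singlicate, one well per test compound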
MC4R ag barr – MC4R agonists recruiting beta-arrestin, primary screen, cell-based, luminescence, agonist arm of biased-ligand search; Melanocortin receptor 4 (Homo sapiens), P32245; U2OS MC4R beta-arrestin complementation; percent of melanotan II response, DMSO zero; activation, % at 8.9 µM; 360,000 compounds, 0.98% hits; AID 540308, 2011;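 active = activation above a per-plate cutoff, the mean activation of sample wells on that plate plus 3 SD, cut at about 8% in these data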
Beta2AR agonist – beta2AR agonists driving receptor internalization, primary screen, cell-based, FAP fluorogen, flow cytometry; Beta-2 adrenergic receptor (Homo sapiens), P07550; Am2.2-beta2AR cells; response, % (no concentration beside the values); 340,000 compounds, 0.43% hits; AID 504454, 2011;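 active = response above a set limit, near 3 SD of response in nonfluorescent compounds, cut at about 42% in these data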
TAAR1 ag – human TAAR1 agonists, primary screen, Fluo-8 calcium fluorescence, CHO RD-HGA16 cells. vehicle wells 0%, saturating PEA agonist 100%. 360,000 compounds, 0.99% hits. activation, % at 3 µM. Trace amine-associated receptor 1 (Homo sapiens), Q96RJ0. AID 624467, 2012;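 active = activation above the mean activation of all test compounds in the run plus 3 SD, cut at about 38% in these data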
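Repeats: no replicates (n 1) | Material: CHO-derived RD-HGA16 cells with stable Gα16 and human TAAR1 | Technique: Kinetic Fluo-8 calcium fluorescence | Schedule: 17-24 h seeding, 75 min 37 °C dye, 30 min RT | Evaluation: % activation from peak over basal fluorescence ratio, DMSO-to-PEA scaled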
Beta2AR ag CP1 – beta2AR agonists via receptor internalization, confirmation, cell-based, FAP fluorogen, flow cytometry, single point, cherry pick 1 | shares compounds with Beta2AR agonist | Am2.2-beta2AR cells, FAP surface receptor; hits give low values | percent response (surface receptor), % at 10 µM | 1,100 compounds, 25% hits;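 active = surface receptor percent response at or below 58%, roughly 3 SD from nonfluorescent compounds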
FAP fluor counter – fluorescence artifact in beta-2AR agonist FAP counterscreen. calls only at 10 µM. AID 588765. 1,100 tested, under 10 active. shares compounds with Beta2AR agonist. Am2.2 cells, FAP fluorogen flow cytometry; hits give low values;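 active = percent response below a set limit in fluorescence channel 1 and below 50% in channel 8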
MC4R barr ag – MC4R beta-arrestin agonists, retest, confirmation, cell-based, luminescence, U2OS. shares compounds with MC4R ag barr. U2OS MC4R beta-arrestin recruitment; scaled DMSO 0%, Melanotan II 100%. activation, % at 8.9 µM. 2,400 compounds, 31% hits. AID 602192, 2012;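 active = mean activation across replicates above the hit cutoff set in the earlier primary screen, cut at about 8% in these data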
MOR-DOR barr ag – agonists of MOR-DOR heterodimerization, counter-screen for MC4R biased agonist project, cell-based, luminescence. shares compounds with MC4R ag barr. U2OS PathHunter beta-arrestin, beta-gal luminescence; percent of deltorphin B response, DMSO zero. activation, % at 9.2 µM. 2,400 compounds, 5.8% hits;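 active = mean activation across replicates exceeds the hit threshold derived in the earlier primary screen, cut at about 18% in these data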;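 also: 100% = deltorphin B at 0.9 µM final and 0% = DMSO alone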
OPRM1 ag – OPRM1 agonists via beta-arrestin recruitment, confirmation, counter-screen for mouse HTR2A agonist project, cell-based, luminescence, single concentration. 2,300 compounds, 5.3% hits. U2OS OPRM1 beta-arrestin PathHunter; DMSO 0%, DAMGO 9.3 µM 100%. activation, % at 9.3 µM. shares compounds with HTR2A ag;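 active = mean activation above the mean of DMSO-only wells plus 3 SD, cut at about 0.5% in these data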
m5-HT2A ag conf – mouse HTR2A agonists, beta-arrestin recruitment, confirmation, cell-based, luminescence, CHO-K1 PathHunter, triplicate | shares compounds with HTR2A ag | DMSO 0%, 30 µM serotonin 100% | activation, % at 7.6 µM | 2,300 compounds, 19% hits | AID 624381, 2012;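 active = mean activation across triplicates above the hit threshold derived in the original primary screen, cut at about 15% in these data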
Starred values were filed as active, the others as inactive; i = inactive; nt = no result shown.

SMILES	HTR2A ag	MC4R antagonist	TAAR1 antagonist	MC4R ag barr	Beta2AR agonist	TAAR1 ag	Beta2AR ag CP1	FAP fluor counter	MC4R barr ag	MOR-DOR barr ag	others
O=C(CCCCCNc1nc(=S)[nH]c2ccccc12)NCCc1ccc(Cl)cc1	4	20	17	12*	55*	13	109	i	11*	6
CCn1nc(NS(=O)(=O)c2ccc(C)cc2)c2cc3ccccc3nc21	2	3	-10	-4	8	-1	120	i	nt	nt
Cc1ccc(S(=O)(=O)N2C[C@H]3[C@H]4C(=O)N(Cc5ccccc5)C(=O)[C@H]4CC(=O)[C@H]3[C@@H]2c2ccccc2)cc1	-1	nt	4	nt	nt	1	nt	nt	nt	nt
O=C1NC(Cc2ccc(O)cc2)c2nc3ccc(F)cc3c(=O)n2-c2cc(Cl)ccc21 (centres undefined)	0	22	28	0	4	9	nt	nt	nt	nt
O=C(CCCCCn1c(=S)[nH]c2ccccc2c1=O)NCc1ccc2c(c1)OCO2	4	15	-9	10*	113*	3	29*	i	2	2
O=C(Nc1ccc2oc(-c3ccncc3)nc2c1)c1ccc2c(c1)OCCO2	-1	8	22	23*	73*	6	90	i	12*	2
Cc1ccccc1C(=O)N1CCN=C1SCc1ccc([N+](=O)[O-])cc1	1	1	1	1	-3	11	nt	nt	nt	nt
COC(=O)c1ccc2c(=O)[nH]c(CSc3nc(-c4ccc(F)cc4)cs3)nc2c1	0	14	6	10*	64*	-1	106	i	-1	1
CCC(C)NC(=O)c1c(N)n(/N=C/c2cccnc2)c2nc3ccccc3nc12 (centres undefined)	3	10	1	13*	48*	4	84	i	28*	6
COc1ccc(NC(=S)Nc2ccc3c(c2)c(=O)n(C)n3-c2ccccc2)cc1	2	-1	-19	-1	nt	-1	nt	nt	nt	nt
Cc1ccc(S(=O)(=O)N2[C@@H](c3ccc(Cl)cc3)C(C(=O)OC(C)(C)C)=CC[C@H]2c2ccc(Cl)c(Cl)c2)cc1	-2	nt	-8	nt	nt	1	nt	nt	nt	nt
CCOC(=O)C1CCN(C(=O)c2ccc3c(=O)n4nc(Nc5ccccc5OC)sc4nc3c2)CC1	6	1	22	-1	nt	4	nt	nt	nt	nt
COc1ccc(C(=O)OCC[N+]2(C)CCOCC2)cc1	-1	-5	18	-2	-2	1	nt	nt	nt	nt
O=C(CCS(=O)(=O)c1ccccc1)Nc1nc2c(s1)COc1ccccc1-2	22*	7	47	1	59*	14	101	i	nt	nt	OPRM1 ag=0;m5-HT2A ag conf=-5
COc1ccc(S(=O)(=O)N(C)CC(=O)N2CCN(c3ccccc3)CC2)cc1	7	9	11	2	-15	-1	124	i	nt	nt
COc1ccccc1C(=O)Nc1ccc2oc(-c3ccc(F)cc3)nc2c1	0	4	-5	18*	5	8	65	i	6	2
c1cc2c(cc1C1CCCCC1)c1c3n2CCCNC3CCC1 (centres undefined)	4	-12	35	15*	44*	43*	101	i	32*	11
Cc1ccccc1CCN1CCCC(CN(C)C(=O)C(=O)c2ccco2)C1 (centres undefined)	-9	-4	-12	0	0	1	nt	nt	nt	nt
CC(CCc1ccc(O)cc1)NCCc1ccc(O)c(O)c1 (centres undefined)	27*	13	-20	-2	2	8	86	i	nt	nt	OPRM1 ag=0;m5-HT2A ag conf=120*
CC(=O)N1CCc2cc(C(=O)CN3CCN(c4cccc(Cl)c4)CC3)ccc21	25*	5	16	0	57*	4	9.1*	i	nt	nt	OPRM1 ag=-1;m5-HT2A ag conf=90*
COc1cccc(NC(=O)Nc2nnc(-c3ccccc3SCc3ccccc3)s2)c1	1	-4	-7	0	-3	1	nt	nt	nt	nt
CC(Sc1nc(C(F)(F)F)nc2ccccc12)C(=O)NC1CCCC1 (centres undefined)	6	6	-40	-1	-1	6	nt	nt	nt	nt
COc1ccc(C(C)=O)cc1COc1ccc(Cl)cc1Cl	-1	-7	-22	11*	50*	6	56*	i	0	2
O=C(c1ccc(-c2ccc([N+](=O)[O-])cc2)o1)N1CCCCCCC1	15*	22	9	-1	52*	-1	128	i	nt	nt	OPRM1 ag=-1;m5-HT2A ag conf=-6
O=C(CSc1nnc(-c2n[nH]c3ccccc23)n1-c1ccccc1)Nc1cccc(Cl)c1	-5	10	48	8	-2	7	nt	nt	nt	nt

Source: PubChem (several laboratories)
